# Results taken from ChEMBL document CHEMBL3244285, “Hypotensive phospholipids. Some stable analogues of Darmstoff” (J Med Chem, 1978).
# Active and inactive are the calls of the source. The rule behind the calls is not given here.
# Key:
# Rattus norvegicus [1] = assay: Hypotensive activity in awake normotensive rat assessed as decrease in mean blood pressure at 1 mg/100 g, iv measured within 2 mins in presence of beta-adrenergic inhibitor propranolol; format: functional, organism-based
# Rattus norvegicus [2] = assay: Hypotensive activity in awake normotensive rat assessed as mean blood pressure at 1 mg/100 g, iv measured within 2 mins (reference value: 115 +/- 17 mmHg); format: functional
# Rattus norvegicus [3] = assay: Toxicity in awake normotensive rat assessed as heart rate at 1 mg/100 g, iv measured within 2 mins (reference value: 430 +/- 40/min); format: organism-based; details: in vivo
# [4] = Stability of the compound in 0.9% sodium chloride solution at 5 degC measured after 24 hrs; format: physicochemical
# Method in brief: (§1)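 Solution stability was tested by storing drug solutions in 0.9% NaCl at 5 °C. At the stated storage times the stored solutions were given iv to catheterized, unrestrained normotensive rats, and blood pressure and heart-rate responses were re-measured by arterial strain gauge.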
# Rattus norvegicus [5] = assay: Toxicity in awake normotensive rat assessed as decrease in heart rate at 1 mg/100 g, iv measured within 2 mins in presence of beta-adrenergic inhibitor propranolol; format: organism-based; details: in vivo
# Rattus norvegicus [6] = assay: Toxicity in awake normotensive rat assessed as decrease in heart rate at 1 mg/100 g, iv measured for 10 mins; format: organism-based; details: in vivo
# Method in brief: (§2)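 Chronically catheterized, unrestrained normotensive rats received iv drug in 0.9% NaCl through the venous catheter. Heart rate was followed continuously on chart records from the arterial strain-gauge trace, from the moment of injection for at least 10 min.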
# Rattus norvegicus [7] = assay: Toxicity in awake normotensive rat assessed as heart rate at 1 mg/100 g, iv measured within 2 mins (reference value: 430 +/- 50/min); format: organism-based; details: in vivo
# Rattus norvegicus [8] = assay: Toxicity in awake normotensive rat assessed as heart rate at 2 mg/100 g, iv measured within 2 mins (reference value: 420/min); format: organism-based; details: in vivo
# [9] = Stability of the compound in 0.9% sodium chloride solution at 5 degC measured within 1 hr; format: physicochemical; method in brief: as §1
# Rattus norvegicus [10] = species: Rattus norvegicus; assay: Toxicity in spontaneous hypertensive rat model assessed as bradycardia measured after 48 hrs; format: organism-based; details: in vivo
# Rattus norvegicus [11] = assay: Hypotensive activity in awake normotensive rat assessed as mean blood pressure at 2 mg/100 g, iv measured within 2 mins (reference value: 125 mmHg); format: functional
# Rattus norvegicus [12] = assay: Hypotensive activity in awake normotensive rat assessed as mean blood pressure at 1 mg/100 g, iv measured within 2 mins (reference value: 125 +/- 16 mmHg); format: functional
# Rattus norvegicus [13] = assay: Toxicity in awake normotensive rat assessed as cardiac arrest at 4 mg/100 g, iv measured within 2 mins; format: organism-based; details: in vivo
# Rattus norvegicus [14] = species: Rattus norvegicus; assay: Hypotensive activity in spontaneous hypertensive rat model measured after 48 hrs; format: functional, organism-based
# Rattus norvegicus [15] = assay: Toxicity in awake normotensive rat assessed as decrease in heart rate at 2 mg/100 g, iv measured within 2 mins in presence of beta-adrenergic inhibitor propranolol; format: organism-based; details: in vivo
# Rattus norvegicus [16] = assay: Toxicity in awake normotensive rat assessed as decrease in heart rate at 2 mg/100 g, iv measured for 10 mins; format: organism-based; details: in vivo; method in brief: as §2
# Rattus norvegicus [17] = assay: Hypotensive activity in awake normotensive rat assessed as decrease in mean blood pressure at 2 mg/100 g, iv measured within 2 mins in presence of beta-adrenergic inhibitor propranolol; format: functional, organism-based
# Rattus norvegicus [18] = assay: Toxicity in awake normotensive rat assessed as heart rate at 1 mg/100 g, iv measured within 2 mins (reference value: 450 +/- 57/min); format: organism-based; details: in vivo
# Rattus norvegicus [19] = assay: Hypotensive activity in awake normotensive rat assessed as mean blood pressure at 1 mg/100 g, iv measured within 2 mins (reference value: 130 +/- 6.9 mmHg); format: functional
# [20] = Stability of the compound in 0.9% sodium chloride solution at 5 degC measured after 72 hrs; format: physicochemical; method in brief: as §1
Stability [4],Stability [9],Stability [20],SMILES,Activity (Rattus norvegicus [1]),Activity (Rattus norvegicus [2]) [mmHg],heart rate (Rattus norvegicus [3]) [beats/min],Activity (Rattus norvegicus [5]),Activity (Rattus norvegicus [6]),heart rate (Rattus norvegicus [7]) [beats/min],heart rate (Rattus norvegicus [8]) [beats/min],Activity (Rattus norvegicus [10]),Activity (Rattus norvegicus [11]) [mmHg],Activity (Rattus norvegicus [12]) [mmHg],Activity (Rattus norvegicus [13]),Activity (Rattus norvegicus [14]),Activity (Rattus norvegicus [15]),Activity (Rattus norvegicus [16]),Activity (Rattus norvegicus [17]),heart rate (Rattus norvegicus [18]) [beats/min],Activity (Rattus norvegicus [19]) [mmHg]
Stable,,,CCCCCCCCCCCCCCCC1CCC(COP(=O)([O-])O)O1.[Na+] (stereo unspecified),Active,100,350,Toxic,Toxic,,,,,,,,,,,,
,Unstable,,CCCCCCCCCCCCCCCC1OCC(COP(=O)([O-])O)O1.[Na+] (stereo unspecified),Active,,,Toxic,Toxic,310,250,Toxic,100,100,Toxic,Active,Toxic,Toxic,Active,,
,,Stable,CCCCCCCCCCCCCCCC1CCC(COP(=O)([O-])O)C1.[Na+] (stereo unspecified),Active,,,Toxic,Toxic,,,,,,,,,,,375,120
